Experimental findings from ChEMBL document CHEMBL1134518, “5-(Tryptophyl)amino-1,3-dioxoperhydropyrido[1,2-c]pyrimidine-based potent and selective CCK(1)receptor antagonists: structure-activity relationship studies on the substituent at N2-position” (J Med Chem, 2001) are described below.

In general, IC50 refers to the concentration that gives 50% inhibition. A low value points to higher potency.

In test [1] the target is T1, Cholecystokinin receptor type A (Rattus norvegicus, UniProt P30551).
T1 sequence (P30551 whole entry): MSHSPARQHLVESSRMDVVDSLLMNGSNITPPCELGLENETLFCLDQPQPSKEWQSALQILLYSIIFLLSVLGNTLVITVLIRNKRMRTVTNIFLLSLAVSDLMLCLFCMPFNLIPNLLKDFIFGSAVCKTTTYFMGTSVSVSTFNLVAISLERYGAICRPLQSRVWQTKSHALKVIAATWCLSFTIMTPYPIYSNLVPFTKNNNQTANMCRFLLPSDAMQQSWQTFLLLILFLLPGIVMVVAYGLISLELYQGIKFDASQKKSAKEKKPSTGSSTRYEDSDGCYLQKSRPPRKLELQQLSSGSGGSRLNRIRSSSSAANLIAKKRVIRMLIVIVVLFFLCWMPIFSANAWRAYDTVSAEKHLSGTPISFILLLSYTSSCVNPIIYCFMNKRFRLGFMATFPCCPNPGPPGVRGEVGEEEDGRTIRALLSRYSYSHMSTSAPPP
In words: Inhibition of [3H]pCCK-8 specific binding to cholecystokinin type A receptor in rat pancreas. In outline:
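Rat pancreas homogenized in Pipes-HCl pH 6.5 with 30 mM MgCl2, centrifuged twice at 50 000g, 10 min, 4 °C. Membranes (0.2 mg protein/tube) incubated with 0.5 nM [3H]pCCK-8, 30 mM MgCl2, bacitracin and SBTI (0.2 mg/mL each), 120 min, 25 °C. Seven test concentrations in triplicate, at least three experiments.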

Test [2] deals with T2, Gastrin/cholecystokinin type B receptor (Rattus norvegicus, UniProt P30553).
T2 sequence (P30553 whole entry): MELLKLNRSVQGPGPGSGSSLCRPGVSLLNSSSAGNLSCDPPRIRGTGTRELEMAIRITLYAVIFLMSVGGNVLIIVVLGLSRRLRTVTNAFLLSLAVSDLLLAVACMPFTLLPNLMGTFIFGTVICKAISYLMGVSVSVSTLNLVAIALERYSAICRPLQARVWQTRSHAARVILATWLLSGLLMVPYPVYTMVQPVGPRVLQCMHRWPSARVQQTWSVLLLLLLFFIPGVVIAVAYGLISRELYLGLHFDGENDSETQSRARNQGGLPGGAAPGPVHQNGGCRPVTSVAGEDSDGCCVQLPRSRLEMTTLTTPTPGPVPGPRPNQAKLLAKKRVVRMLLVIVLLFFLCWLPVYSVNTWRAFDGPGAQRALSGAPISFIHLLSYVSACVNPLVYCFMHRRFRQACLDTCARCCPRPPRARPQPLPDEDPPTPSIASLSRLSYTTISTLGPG
In words: Inhibition of [3H]pCCK-8 specific binding cholecystokinin type B receptor in rat cerebral cortex membranes. The format is cell membranes, Membrane. In outline: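 Rat brain cortex homogenized in 50 mM Tris-HCl pH 7.4 with 5 mM MgCl2, centrifuged twice at 100 000g, 35 min, 4 °C. Membranes (0.45 mg protein/tube) incubated with 1 nM [3H]pCCK-8 plus bacitracin 0.2 mg/mL, 60 min, 25 °C. Seven test concentrations in triplicate, at least three experiments.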

The species entered for the next test is Rattus norvegicus. In words: Inhibition of amylase release stimulated by CCK-8 (0.1 nM) in dispersed pancreatic acini. The format is functional. In outline: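 Pancreatic acini prepared by collagenase digestion (two 6 min incubations, 37 °C). Acini were suspended in theophylline/BSA-containing buffer and incubated 30 min, 37 °C, under O2 with 0.1 nM CCK-8 and increasing compound concentrations. Released amylase was measured as a percentage of acinar content. IC50 came from linear regression of % inhibition. Three to six experiments in duplicate.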

Take `CC(C)(C)OC(=O)N[C@@H](Cc1c[nH]c2ccccc12)C(=O)NC1CCCN2C(=O)N(c3cccc(C(=O)O)c3)C(=O)CC12` (some centres undefined): the IC50 in test [1] is over 1000 nM; in test [2] it was over 10 µM.

Turning to `CC(C)(C)OC(=O)N[C@@H](Cc1c[nH]c2ccccc12)C(=O)N[C@@H]1CCCN2C(=O)N(c3ccc([N+](=O)[O-])cc3)C(=O)C[C@@H]12`, the concentration for half-maximal inhibition (IC50) in test [1] is 12 nM; in test [2] it was over 10 µM; in the test listed under Rattus norvegicus, 64 nM.

As to `COc1ccc(N2C(=O)CC3C(NC(=O)[C@H](Cc4c[nH]c5ccccc45)NC(=O)OC(C)(C)C)CCCN3C2=O)cc1` (some centres undefined), the IC50 in test [1] was 15.9 nM; in test [2], over 10 µM; in the test listed under Rattus norvegicus, 38.1 nM.

Turning to `Cc1cccc(N2C(=O)C[C@@H]3[C@@H](NC(=O)[C@H](Cc4c[nH]c5ccccc45)NC(=O)OC(C)(C)C)CCCN3C2=O)c1`, the IC50 in test [1] stood at 100 nM; in test [2] it was 1.32 µM.

In the case of `CC(C)(C)OC(=O)N[C@@H](Cc1c[nH]c2ccccc12)C(=O)N[C@H]1CCCN2C(=O)N(Cc3ccccc3)C(=O)C[C@H]12`, the IC50 in test [1] was determined as 22.7 nM; in test [2], 6.15 µM.

Take `C[C@H](c1ccccc1)N1C(=O)C[C@@H]2[C@@H](NC(=O)[C@H](Cc3c[nH]c4ccccc34)NC(=O)OC(C)(C)C)CCCN2C1=O`: the IC50 is over 1000 nM in test [1] and over 10 µM in test [2].

Consider `CC(=O)Oc1cccc(N2C(=O)C[C@H]3[C@H](NC(=O)[C@H](Cc4c[nH]c5ccccc45)NC(=O)OC(C)(C)C)CCCN3C2=O)c1`, for which the IC50 was 70.3 nM in test [1] and over 10 µM in test [2].

Turning to `C[C@@H](c1ccccc1)N1C(=O)C[C@H]2[C@H](NC(=O)[C@H](Cc3c[nH]c4ccccc34)NC(=O)OC(C)(C)C)CCCN2C1=O`, the IC50 is 6.89 nM in test [1], over 10 µM in test [2] and 112 nM in the test listed under Rattus norvegicus.

Take `CN(C)c1ccc(N2C(=O)C[C@@H]3[C@@H](NC(=O)[C@H](Cc4c[nH]c5ccccc45)NC(=O)OC(C)(C)C)CCCN3C2=O)cc1`: the results for the IC50 in test [1] and in test [2] were over 1000 nM and 2.32 µM, respectively.

`CC(C)(C)OC(=O)N[C@@H](Cc1c[nH]c2ccccc12)C(=O)N[C@H]1CCCN2C(=O)N(C3CCCCC3)C(=O)C[C@H]12`: the IC50 in test [1] is 165 nM; in test [2], 7.16 µM; in the test filed under Rattus norvegicus, 287 nM.

In the case of `CCOC(=O)[C@H](Cc1ccccc1)N1C(=O)C[C@@H]2[C@@H](NC(=O)[C@H](Cc3c[nH]c4ccccc34)NC(=O)OC(C)(C)C)CCCN2C1=O`, the IC50 in test [1] was over 1000 nM; in test [2] it was over 10 µM.

Take `CC(C)(C)OC(=O)N[C@@H](Cc1c[nH]c2ccccc12)C(=O)N[C@@H]1CCCN2C(=O)N(c3ccccc3)C(=O)C[C@@H]12`: the IC50 in test [1] was 1.18 nM; in test [2], over 10 µM; in the test listed under Rattus norvegicus, 3.5 nM.

With `CC(C)(C)OC(=O)N[C@@H](Cc1c[nH]c2ccccc12)C(=O)N[C@H]1CCCN2C(=O)N(c3ccccc3)C(=O)C[C@H]12`, the values for the IC50 (in test [1]; in test [2]; in the test filed under Rattus norvegicus) were 628 nM, over 10 µM and over 1000 nM, respectively.

For `CN(C)c1cccc(N2C(=O)C[C@@H]3[C@@H](NC(=O)[C@H](Cc4c[nH]c5ccccc45)NC(=O)OC(C)(C)C)CCCN3C2=O)c1`, the figures for the IC50 in test [1] and in test [2] were over 1000 nM and over 10 µM, respectively.

With `CC(C)(C)OC(=O)N[C@@H](Cc1c[nH]c2ccccc12)C(=O)N[C@@H]1CCCN2C(=O)N(C3CCCCC3)C(=O)C[C@@H]12`, the IC50 was 0.6 nM in test [1], over 10 µM in test [2] and 3 nM in the test listed under Rattus norvegicus.

Turning to `C[C@@H](c1ccccc1)N1C(=O)C[C@@H]2[C@@H](NC(=O)[C@H](Cc3c[nH]c4ccccc34)NC(=O)OC(C)(C)C)CCCN2C1=O`, the concentration for half-maximal inhibition (IC50) was over 1000 nM in test [1] and over 10 µM in test [2].

Turning to `CC(C)(C)OC(=O)N[C@@H](Cc1c[nH]c2ccccc12)C(=O)N[C@H]1CCCN2C(=O)N(c3ccc([N+](=O)[O-])cc3)C(=O)C[C@H]12`, the IC50 is over 1000 nM in test [1] and over 10 µM in test [2].

In the case of `CC(C)(C)OC(=O)N[C@H](Cc1c[nH]c2ccccc12)C(=O)N[C@H]1CCCN2C(=O)N(c3cccc4ccccc34)C(=O)C[C@H]12`, the IC50 is over 1000 nM in test [1] and over 10 µM in test [2].

In the case of `Cc1ccccc1N1C(=O)C[C@@H]2[C@@H](NC(=O)[C@H](Cc3c[nH]c4ccccc34)NC(=O)OC(C)(C)C)CCCN2C1=O`, the IC50 in test [1] was over 1000 nM; in test [2], over 10 µM.

As for `Cc1ccc(N2C(=O)C[C@H]3[C@H](NC(=O)[C@H](Cc4c[nH]c5ccccc45)NC(=O)OC(C)(C)C)CCCN3C2=O)cc1`, the figures for the IC50 (in test [1]; in test [2]; in the test filed under Rattus norvegicus) were 2.9 nM, over 10 µM and 16.6 nM, respectively.

With `CN1C(=O)C[C@@H]2[C@@H](NC(=O)[C@H](Cc3c[nH]c4ccccc34)NC(=O)OC(C)(C)C)CCCN2C1=O`, the IC50 in test [2] was over 10 µM.

With `CC(C)(C)OC(=O)N[C@@H](Cc1c[nH]c2ccccc12)C(=O)N[C@@H]1CCCN2C(=O)N(Cc3ccccc3)C(=O)C[C@@H]12` [IQM-95333], the IC50 in test [2] was over 10 µM.

With `CC(C)(C)OC(=O)N[C@@H](Cc1c[nH]c2ccccc12)C(=O)N[C@H]1CCCN2C(=O)N(c3ccncc3)C(=O)C[C@H]12` (relative stereo), the IC50 in test [1] was 386 nM; in test [2], over 10 µM.

In the case of `CC(C)(C)OC(=O)N[C@@H](Cc1c[nH]c2ccccc12)C(=O)NC1CCCN2C(=O)N(C(Cc3ccccc3)C(=O)O)C(=O)CC12` (some centres undefined), the results for the IC50 in test [1] and in test [2] were over 1000 nM and over 10 µM, respectively.

In the case of `CC(C)(C)OC(=O)N[C@@H](Cc1c[nH]c2ccccc12)C(=O)NC1CCCN2C(=O)N(c3cccc(O)c3)C(=O)CC12` (some centres undefined), the IC50 in test [1] was over 1000 nM; in test [2], over 10 µM.

For `COC(=O)C(Cc1ccccc1)N1C(=O)CC2C(NC(=O)[C@H](Cc3c[nH]c4ccccc34)NC(=O)OC(C)(C)C)CCCN2C1=O` (some centres undefined), the 50% inhibitory concentration (IC50) in test [1] was over 1000 nM; in test [2] it was over 10 µM.

Compound `CSCC[C@H](NC(=O)[C@H](Cc1ccc(O)cc1)NC(=O)[C@@H](N)CC(=O)O)C(=O)NCC(=O)N[C@@H](Cc1c[nH]c2ccccc12)C(=O)N[C@@H](CCSC)C(=O)N[C@@H](CC(=O)O)C(=O)N[C@@H](Cc1ccccc1)C(N)=O` showed an IC50 in test [1] of 1.04 nM.

`CC(C)(C)OC(=O)N[C@@H](Cc1c[nH]c2ccccc12)C(=O)N[C@H]1CCCN2C(=O)N(c3cccc([N+](=O)[O-])c3)C(=O)C[C@H]12`: the values for the half-maximal inhibitory concentration (IC50) in test [1] and in test [2] were over 1000 nM and over 10 µM, respectively.

Regarding `CCOC(=O)[C@H](Cc1ccccc1)N1C(=O)C[C@H]2[C@H](NC(=O)[C@H](Cc3c[nH]c4ccccc34)NC(=O)OC(C)(C)C)CCCN2C1=O`, the IC50 is over 1000 nM in test [1] and over 10 µM in test [2].

Turning to `CN(C)c1cccc(N2C(=O)C[C@H]3[C@H](NC(=O)[C@H](Cc4c[nH]c5ccccc45)NC(=O)OC(C)(C)C)CCCN3C2=O)c1`, the figures for the IC50 in test [1] and in test [2] were 50.8 nM and over 10 µM, respectively.

In the case of `Cc1ccc(N2C(=O)C[C@@H]3[C@@H](NC(=O)[C@H](Cc4c[nH]c5ccccc45)NC(=O)OC(C)(C)C)CCCN3C2=O)cc1`, the half-inhibitory concentration (IC50) in test [1] amounted to 200 nM; in test [2] it was 2.32 µM.

For `CC(C)(C)OC(=O)N[C@@H](Cc1c[nH]c2ccccc12)C(=O)N[C@H]1CCCN2C(=O)N(c3cccc4ccccc34)C(=O)C[C@H]12`, the values for the IC50 in test [1] and in test [2] were over 1000 nM and over 10 µM, respectively.
